# Compound activity as filed in PubChem BioAssay.
# NR2E3 ag-1 = agonists of human NR2E3 nuclear receptor. CHO-S Gal4-NCOR/VP16-NR2E3 two-hybrid, luciferase. AID 602229. inhibition of corepressor binding, % at 3.98 µM. Q9Y5X4. actives 0.35% (n = 360,000);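 active means inhibition above the mean of all tested compounds plus 3 SD, cut at about 70% in these data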;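 further: 0% = DMSO with NR2E3 transfected cells and 100% = cells lacking NR2E3 construct; higher means lower luciferase signal from less NR2E3 corepressor binding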
# Target sequence (Q9Y5X4 whole entry, looked up, the tested form may be a part): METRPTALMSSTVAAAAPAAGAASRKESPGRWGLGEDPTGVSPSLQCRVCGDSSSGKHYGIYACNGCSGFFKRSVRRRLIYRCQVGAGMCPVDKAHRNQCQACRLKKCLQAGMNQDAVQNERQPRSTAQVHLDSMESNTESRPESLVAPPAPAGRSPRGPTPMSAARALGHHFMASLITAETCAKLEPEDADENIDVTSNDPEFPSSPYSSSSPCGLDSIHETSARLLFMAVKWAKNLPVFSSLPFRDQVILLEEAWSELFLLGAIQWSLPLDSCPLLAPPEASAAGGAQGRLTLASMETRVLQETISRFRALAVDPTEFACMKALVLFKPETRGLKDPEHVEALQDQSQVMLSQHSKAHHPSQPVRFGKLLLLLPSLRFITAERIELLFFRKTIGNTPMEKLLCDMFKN
# Jurkat NFkB inh = inhibitors of the PMA/ionomycin-induced NF-kB reporter in Jurkat cells | PMA/ionomycin-induced NF-kB luciferase reporter, luminescence | inhibition, % at 4 µM | actives 0.53% (n = 330,000) | AID 435003; in the data active means inhibition above about 50%
# miR-122 sensor = blocks miR-122 activity in Huh7 sensor cells. Huh7 miR-122 Renilla luciferase sensor, 48 h; neutral wells = 0, positive control = 100. activation (reporter increase), % at 12.5 µM. actives 0.3% (n = 340,000);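 active means mean replicate activation score at least 90 and every replicate individually at or above 90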;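 further: higher luciferase means less miR-122 activity so hits act as miR-122 inhibitors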
# FGF22 binding = FGF22 (human) thermal shift binding. Q9HCT0. recombinant FGF22 thermal shift, SYPRO orange fluorescence; percent of sucrose octasulfate shift, DMSO zero. activity (Tm shift, normalised), % at 9.99 µM. actives 1.5% (n = 340,000). AID 651658;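 active means mean Tm shift, scaled 0 neutral to 100 positive control, at about 1.3% or above, every replicate too, limit read from the data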
# Target sequence (Q9HCT0 whole entry, looked up): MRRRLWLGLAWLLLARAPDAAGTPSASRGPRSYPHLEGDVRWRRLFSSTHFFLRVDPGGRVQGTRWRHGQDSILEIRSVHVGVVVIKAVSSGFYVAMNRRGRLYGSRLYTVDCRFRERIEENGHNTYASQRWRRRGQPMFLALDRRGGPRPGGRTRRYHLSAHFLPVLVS
# 697 NFkB inh = inhibitors of the PMA/ionomycin-induced NF-kB reporter in 697 B cells; 697 B-cell NF-kB luciferase reporter, 16 h; actives 0.33% (n = 330,000); inhibition, % at 4 µM; in the data active means inhibition above about 35%
# NR2E3 ag-2 = agonists of human nuclear receptor NR2E3; Q9Y5X4; GST-NR2E3/biotin-RetCOR TR-FRET, 1536-well; inhibition of corepressor binding, % at 4.78 µM; actives 0.12% (n = 320,000); AID 2300;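 active means percent inhibition above the cutoff of mean plus 3 SD of all tested compounds, set per screening campaign, cut at about 20% in these data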;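 further: 0% = DMSO wells and 100% = biotin wells as full block of FRET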
#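 Material: NR2E3–RetCOR corepressor complex / Incubation: Compound–protein incubation for 5 h at 4 °C / Dosing: compound at 4.8 µM, single dose / Detection: time-resolved FRET / Benchmarks: high control biotin, low control 0.6% DMSO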
# Starred values were filed as active, the others as inactive; . = not tested or not shown; [ ] = remark or other dose. A selection: hits, their analogues and other compounds. The true share with any hit is near 2.2%.
SMILES,NR2E3 ag-1,Jurkat NFkB inh,miR-122 sensor,FGF22 binding,697 NFkB inh,NR2E3 ag-2
CC(C)N(C(=O)COC(=O)[C@H](C)NC(N)=O)c1ccccc1,15,9,.,43*,15,-2
Cc1ccc(NS(=O)(=O)c2cc(C(=O)N(C)C)ccc2C)cc1C,7,4,.,43*,17,.
Cc1noc(C)c1NC(=O)Nc1ccc2c(c1)C(=O)N(C)[C@H]1CC[C@H](CC(=O)N[C@H]3CCN(Cc4ccccc4)C3)O[C@H]1CO2,.,.,0[16.7 µM],0,.,.
CCOC(=O)c1cnc(SSc2ncc(C(=O)OCC)c(N)n2)nc1N,-29,1,-1,0,5,1
Cn1ncc2c(Nc3ccc(Br)cc3)nc(Nc3ccc(Br)cc3)nc21,-37,16,.,0,0,3
CC(C)NC(=O)Nc1ccc2c(c1)C(=O)N([C@@H](C)CO)C[C@@H](C)[C@H](CN(C)Cc1ccc3c(c1)OCO3)OCCCC[C@@H](C)O2,.,.,4[16.7 µM],0,.,.
CN1C(=O)c2cc(NC(=O)Cc3cccs3)ccc2OC[C@@H]2O[C@@H](CC(=O)O)CC[C@@H]21,.,.,9[16.7 µM],0,.,.
CCCNC(=O)COC(=O)c1ccc(Cl)c(S(=O)(=O)N2CCCC2)c1,14,-8,-1,.,-2,2
CCOC(=O)c1ccc(NC(=O)CSc2nc3sc(C(=O)O)c(C)c3c(=O)[nH]2)cc1,3,0,-1,43*,12,-5
COc1ccccc1-c1cc(C(=O)Nc2c(C)n(C)n(-c3ccccc3)c2=O)no1,19,1,-1,0,9,2
O=C(O)CC(NC(=O)C12CC3CC(CC(C3)C1)C2)c1ccc(F)cc1 (configuration not stated),11,1,-4,0,-10,0
COC(=O)c1cccc(NC(=S)NCCC2=CCCCC2)c1,91*,5,.,.,-18,4
CC(=O)N(C)C[C@H]1Oc2cc(C3=CCCC3)ccc2S(=O)(=O)N([C@@H](C)CO)C[C@@H]1C,.,.,-1[16.7 µM],0,.,.
COc1ccc(/C=N/NC(=O)CNc2ccc(Br)cc2)c(C(=O)O)c1OC,-2,6,1,44*,13,0
CN1CCN(C(=O)C[C@H]2C[C@@H]3c4cc(NC(=O)Nc5ccccc5)ccc4O[C@@H]3[C@H](CO)O2)CC1,.,.,23[16.7 µM],0,.,.
CC(=O)N1[C@@H]2c3ccc(C4=CCCCC4)c(=O)n3C[C@H]1[C@H](CO)[C@H]2C(=O)NC1CCCC1,.,.,3[16.7 µM],0,.,.
C[C@@H]1CCCCO[C@H](CN(C)Cc2ccc(C(=O)O)cc2)[C@@H](C)CN([C@H](C)CO)C(=O)c2cc(NS(=O)(=O)c3cn(C)cn3)ccc2O1,.,.,2[16.7 µM],0,.,.
COc1ccc(C(=O)Nc2ccc3c(c2)C(=O)N(C)[C@@H]2CC[C@@H](CC(=O)NCC4CC4)O[C@H]2CO3)cc1,.,.,.,0,.,.
COC(=O)C(=C/C=C/c1cccnc1)C(=O)OC,10,-8,-3,43*,-4,3
CCOC(=O)N1CCN(c2ccnc3cc(Cl)ccc23)CC1,8,8,0,0,19,2
O=C(O)C1C(c2ccccc2)c2ccccc2C(O)C1CO (configuration not stated),-18,.,2,43*,.,.
O=C(Nc1ccc2nn(-c3ccccc3)nc2c1)c1ccco1,-127,-115,2,.,-127,-2
COCCN(C(=O)C(=O)NC1CCCC1)C(C(=O)NC1CCCC1)c1ccccc1F (configuration not stated),28,-2,2,44*,9,-2
Cc1sc(NC(=O)CS(=O)(=O)c2ccccc2)c(C(N)=O)c1C,-39,17,-3,8.3*,-16,2
COc1ccc(NC(=O)CNC(=O)Cn2c(C)cc3ccccc3c2=O)c(OC)c1,-7,-8,.,43*,22,0
SMILES,NR2E3 ag-1,Jurkat NFkB inh,miR-122 sensor,FGF22 binding,697 NFkB inh,NR2E3 ag-2
CCc1ccc(C(=O)CN2C(=O)NC(C)(c3ccc(C)cc3)C2=O)cc1 (configuration not stated),-8,6,12,43*,6,5
CSc1ccc(S(=O)(=O)NC2CC3CCC2C3)cc1 (configuration not stated),-19,-14,104*,0,3,1
CCc1cccc(NS(=O)(=O)c2ccc3c(c2)oc(=O)n3C)c1,21,9,51,.,10,-1
CCOc1ccc(C(C)=O)cc1CSc1nc2nc(C)cc(C)n2n1,-12,5,.,43*,-10,-2
CCN(CC)C(=O)C(=O)c1cn(CC(=O)NCC2CCCO2)c2ccccc12 (configuration not stated),10,1,.,44*,14,0
O=c1nc(N2CCOCC2)nc(N/N=C/c2ccc3c(c2)OCO3)[nH]1,-12,5,.,44*,6,2
Cc1ccc(/C=C/C(=O)O)cc1S(=O)(=O)Nc1ccccc1C(=O)O,-20,2,7,43*,-1,2
C/C=C/c1cnc2c(c1)C(=O)N([C@@H](C)CO)C[C@@H](C)[C@H](CN(C)C(=O)Nc1ccc(F)cc1)O2,.,.,20[16.7 µM],0,.,.
COc1ccc(-c2cn3c(C)c(C(=O)N4CCCc5ccccc54)sc3n2)cc1,-22,-11,.,0,-35,-3
COc1cc(/C=C(/C#N)c2nc3ccccc3[nH]2)ccc1OCC(=O)Nc1ccccc1C(C)C,-9,30,-3,.,7,-2
CCOC(=O)[C@]12CCC=C1N(Cc1ccc3c(c1)OCO3)C(=O)[C@H](CC(=O)NCc1cccs1)C2,0,.,.,43*,.,.
O=S1(=O)CC(c2ccccc2)=NN=C(c2ccccc2)C1,-114,.,.,44*,.,.
O=C(O)c1ccccc1-c1ccccc1C(=O)Nc1ccc2c(c1)CCC2,-7,-9,-3,0,0,-4
CCOc1ccc(/C=C2/SC(=S)N(C(C(=O)O)c3ccccc3)C2=O)cc1OCC (configuration not stated),-16,.,0,7.5*,.,.
C/C(=N\NC(=O)C1COc2ccccc2O1)c1cc2ccccc2o1 (configuration not stated),-13,-3,-3,44*,-4,2
Cc1ccc(S(=O)(=O)N(C)C[C@H]2Oc3ncc(-c4ccccc4)cc3C(=O)N([C@H](C)CO)C[C@@H]2C)cc1,.,.,28[16.7 µM],0,.,.
CCOC(=O)c1cc(S(=O)(=O)NCCc2ccccc2)cn1C,15,-1,114*,0,-10,-2
c1ccc2c(c1)-c1nc3ccccc3cc1C2N1CCCCC1 (configuration not stated),-62,.,.,0,.,.
CSc1nc2ncc3c(n2n1)CC(C)(C)CC3=O,-7,4,-3,0,18,-3
